ChEMBL document CHEMBL1145208, “3-Substituted imidazo[1,2-d][1,2,4]-thiadiazoles: a novel class of factor XIIIa inhibitors” (J Med Chem, 2005)
pIC50: −log10 of the molar value. In brackets after ≈: the same amount, converted by molar mass.

How the values were obtained:
[1] = test system: Cell line; assay: Concentration causing reduction in fibrin gamma-chain cross-linking in platelet-depleted human plasma; type: functional
[2] = biological target: T1, Coagulation factor XIII A chain (Homo sapiens, UniProt P00488); assay: In vitro inhibitory concentration of compound against factor XIIIa
T1 sequence (P00488 whole entry): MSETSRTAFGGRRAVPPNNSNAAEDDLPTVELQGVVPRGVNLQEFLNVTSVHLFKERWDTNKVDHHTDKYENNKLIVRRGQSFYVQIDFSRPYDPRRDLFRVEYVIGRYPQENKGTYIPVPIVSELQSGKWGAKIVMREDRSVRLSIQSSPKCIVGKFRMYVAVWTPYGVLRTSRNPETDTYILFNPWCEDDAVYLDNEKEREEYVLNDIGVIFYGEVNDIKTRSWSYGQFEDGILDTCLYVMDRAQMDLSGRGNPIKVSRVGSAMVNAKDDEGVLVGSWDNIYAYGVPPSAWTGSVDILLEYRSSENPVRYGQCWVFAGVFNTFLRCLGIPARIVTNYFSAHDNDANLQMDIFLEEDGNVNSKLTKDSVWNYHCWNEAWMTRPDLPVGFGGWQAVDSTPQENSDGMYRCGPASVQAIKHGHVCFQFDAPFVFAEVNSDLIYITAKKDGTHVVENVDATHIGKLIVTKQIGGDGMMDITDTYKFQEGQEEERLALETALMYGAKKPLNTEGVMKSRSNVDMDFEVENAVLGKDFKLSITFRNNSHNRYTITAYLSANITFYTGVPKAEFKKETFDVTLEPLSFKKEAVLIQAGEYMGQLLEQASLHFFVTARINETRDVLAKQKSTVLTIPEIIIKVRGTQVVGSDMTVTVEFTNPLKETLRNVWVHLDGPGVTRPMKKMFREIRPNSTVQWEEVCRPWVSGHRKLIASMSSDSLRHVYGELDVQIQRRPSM

[3] = Solubility at pH 7.4 was determined; type: physicochemical; settings: buffer
Summary of the method: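 Aqueous solubility of the inhibitors measured at pH 7.4, reported in mg/mL.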

Row | pIC50 [2] | SMILES | also measured
1 | – | O=[N+]([O-])c1ccccc1S(=O)(=O)NCCCCCCNc1nsc2nccn12 | Concentration [1]: 160 µM
2 | 6.04 | O=[N+]([O-])c1ccc(S(=O)(=O)NCCCCCCNc2n[s+]c3[n-]ccn23)cc1 | –
3 | – | O=C(O)CN(CCCCCCNS(=O)(=O)c1ccccc1[N+](=O)[O-])c1nsc2nccn12 | solubility [3]: 380 µg/mL (≈ 787 µM)
4 | 3.77 | O=[N+]([O-])c1ccccc1S(=O)(=O)NCCCCCCNc1ncccc1[N+](=O)[O-] | –
